The Ki is the dissociation constant of the complex between target and ligand, obtained from inhibition or displacement. Read a low Ki as higher affinity. By inhibition is commonly meant how much of the control response was suppressed. Higher therefore signals a strong effect. Usually clearance stands for the volume of plasma or blood freed of the substance per unit of time. The bioavailability is the share of a dose that reaches the circulation, judged against a reference dose that is usually intravenous. Read a high bioavailability as much systemic uptake. What is called half-life is the time in which the quantity being followed falls by half. Low values mean rapid decline, high ones slow decline.

Data set [1] deals with T1, Prothrombin (Homo sapiens, UniProt P00734). Description: In vitro inhibition of human thrombin.
For data set [2], the target named is T2, Serine protease 1 (Homo sapiens, UniProt P07477). Description: In vitro inhibition of human trypsin. A digest of the protocol:
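Human pancreatic trypsin, chromogenic substrate S2222, 50 mM HEPES/150 mM NaCl pH 8.0. Kinetic assay over 15 min after starting with substrate at four concentrations. Ki taken from 1/V versus 1/S plot.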

The target of data set [3] is T1, Prothrombin. Description: Percentage inhibition against human thrombin at dose of 10 X E-6 M.
Data set [4] addresses T2, Serine protease 1. The experiment in a line: Percentage inhibition effect human trypsin at dose of 10 X E-4 M.
Data set [5] concerns the target T1, Prothrombin. The experiment in a line: Percentage inhibition effect of human thrombin at dose of 10 X E-6 M.
A short description of data set [6]: Plasma clearance in Male Sprague-Dawley rats after intravenous administration at a dose of 10 mg/kg. The format is ADME, organism-based. More on the design: dose 10 mg/kg, route intravenous. As to conditions: rat. A digest of the protocol:
(§1)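 PK: male Sprague–Dawley rats (n = 3 per sampling time) given saline solution as rapid iv bolus via caudal vein; Beagle dogs (n = 2) given constant-rate iv infusion over 15 min via saphenous vein. Plasma collected into lithium heparin; drug measured by LCMS with internal standard after solid-phase extraction at pH 6.0. Parameters derived by computational PK analysis.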

The nature of data set [7]: Oral bioavailability in Beagle dogs after Per oral administration at dose of 50(mg/kg). The data set is classed as ADME, organism-based, Canis lupus familiaris. As to conditions: dog, in vivo, 10 mg/kg, in the assay text read “10(mg/kg)” for “50(mg/kg)”. A digest of the protocol:
(§2)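 Oral bioavailability: compound in water given by gavage to male Sprague–Dawley rats (n = 3 per sampling time) and Beagle dogs (n = 2). Plasma collected into lithium heparin (dog saphenous cannula, conscious; rat vena cava under halothane). Drug quantified by LCMS, compared with iv saline dosing; parameters from computational PK analysis.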

The nature of data set [8]: Alpha-elimination half-life in Male Sprague-Dawley rats after intravenous administration at a dose of 10 mg/kg. The data set is classed as ADME, organism-based. More on the design: dose 10 mg/kg, route intravenous. As to conditions: rat, in vivo. A digest of the protocol:
as §1

Data set [9] in a line: Beta-elimination half-life in Male Sprague-Dawley rats after intravenous administration at a dose of 10 mg/kg. The data set is classed as ADME, organism-based. Details: dose 10 mg/kg, route intravenous. As to conditions: rat, in vivo. A digest of the protocol: as §1
Data set [10] is described as follows: Oral bioavailability in rat (Sprague-Dawley) (male) (dose 50 mg/kg p.o.). The data set is classed as ADME, organism-based. As to conditions: in vivo. A digest of the protocol:
as §2

Data set [11] can be described thus: Volume of distribution in Male Sprague-Dawley rats after intravenous administration at a dose of 10 mg/kg. The following applies: rat, in vivo, read-out: Volume. The format is ADME, organism-based. Details: dose 10 mg/kg, route intravenous. A digest of the protocol:
as §1

The target of data set [12] is T3, Coagulation factor VII (Homo sapiens) (UniProt P08709).
T3 sequence (whole entry): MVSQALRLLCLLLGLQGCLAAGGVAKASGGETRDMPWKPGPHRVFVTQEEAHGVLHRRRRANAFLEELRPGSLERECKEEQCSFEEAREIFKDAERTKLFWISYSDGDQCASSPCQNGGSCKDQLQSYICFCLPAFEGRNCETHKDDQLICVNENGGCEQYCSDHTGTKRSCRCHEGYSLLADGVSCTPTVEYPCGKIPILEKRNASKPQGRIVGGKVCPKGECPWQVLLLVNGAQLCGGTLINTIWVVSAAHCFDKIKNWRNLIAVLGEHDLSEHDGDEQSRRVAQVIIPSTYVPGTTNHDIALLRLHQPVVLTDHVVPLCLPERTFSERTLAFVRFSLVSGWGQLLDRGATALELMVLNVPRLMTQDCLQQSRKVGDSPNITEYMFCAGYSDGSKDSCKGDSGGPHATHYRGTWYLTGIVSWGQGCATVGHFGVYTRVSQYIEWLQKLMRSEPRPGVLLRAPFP
The experiment in a line: Percentage inhibition of Coagulation factor VIIa (FVIIa) at a concentration of 10 X E-4 M from human plasma. The format is cell-free. A digest of the protocol:
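Human plasma FVIIa, 0.06 μg/mL final, plus recombinant tissue factor at 0.12 μg/mL final; substrate N-methylsulfonyl-D-Phe-Pro-Arg-pNA. Buffer 50 mM TRIS/100 mM NaCl pH 7.5. Compound preincubated with enzyme 15 min at room temperature, then substrate added; 30 min at 30 °C; OD 405 nm; percentage inhibition from triplicates.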

Data set [13] addresses Coagulation factor X (Bos taurus, UniProt P00743). Description: Inhibitory effect on Coagulation factor Xa (FXa) from bovine plasma. The format is cell-free. A digest of the protocol: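 Bovine plasma FXa, 0.02 U/mL final, with S2222 at 0.2 mM final, in 50 mM HEPES/150 mM NaCl pH 7.5. Aqueous compound dilutions preincubated with enzyme 15 min at room temperature, then substrate added; OD 405 nm read after 30 min at 30 °C. IC50 from triplicate eight-concentration curves; Ki via Cheng–Prusoff using substrate Km.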

Data set [14] is described as follows: Plasma clearance in Beagle dogs after intravenous administration at a dose of 1 mg/kg. As to conditions: dog.
The nature of data set [15]: Volume of distribution in Beagle dogs after intravenous administration at a dose of 1 mg/kg. The following applies: dog, in vivo.
The nature of data set [16]: Beta-elimination half-life in Beagle dogs after intravenous administration at a dose of 1 mg/kg. The following applies: dog, in vivo.
Data set [17] in a line: Alpha-elimination half-life in Beagle dogs after intravenous administration at a dose of 1 mg/kg. The following applies: dog, in vivo.
Data set [18] concerns the target T1, Prothrombin. The experiment in a line: Percentage inhibition against of human thrombin at dose of 10 X E-6 M.
Data set [19] addresses T2, Serine protease 1. The experiment in a line: Percentage inhibition against human trypsin at dose of 10 X E-4 M.
The nature of data set [20]: Oral bioavailability in Beagle dogs after Per oral administration at dose of 2(mg/kg). As to conditions: dog, in vivo. The data set is classed as ADME, organism-based, Canis lupus familiaris. A digest of the protocol: as §2
Data set [21] is described as follows: Plasma clearance in Beagle dogs after intravenous administration at a dose of 1 mg/kg. Details: dose 1 mg/kg, route intravenous. The format is ADME, organism-based, Canis lupus familiaris. The following applies: dog. A digest of the protocol: as §1
A short description of data set [22]: Volume of distribution in Beagle dogs after intravenous administration at a dose of 1 mg/kg. Details: dose 1 mg/kg, route intravenous. The data set is classed as ADME, organism-based, Canis lupus familiaris. The following applies: dog, in vivo, read-out: Volume. A digest of the protocol: as §1
Data set [23] can be described thus: Beta-elimination half-life in Beagle dogs after intravenous administration at a dose of 1 mg/kg. Details: dose 1 mg/kg, route intravenous. The format is ADME, organism-based, Canis lupus familiaris. The following applies: dog, in vivo. A digest of the protocol: as §1
Data set [24] deals with T2, Serine protease 1. The experiment in a line: Percentage inhibition against human trypsin at dose of 10 X E-5 M.

T2 sequence (P07477 whole entry): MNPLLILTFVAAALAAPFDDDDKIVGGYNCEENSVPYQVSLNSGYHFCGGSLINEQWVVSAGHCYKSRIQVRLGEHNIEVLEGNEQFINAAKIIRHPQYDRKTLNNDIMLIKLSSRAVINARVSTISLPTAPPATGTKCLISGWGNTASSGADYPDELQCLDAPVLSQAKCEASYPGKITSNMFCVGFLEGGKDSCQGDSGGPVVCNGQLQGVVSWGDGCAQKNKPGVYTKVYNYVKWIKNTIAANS
Coagulation factor X, sequence (P00743 41-180 limits assumed): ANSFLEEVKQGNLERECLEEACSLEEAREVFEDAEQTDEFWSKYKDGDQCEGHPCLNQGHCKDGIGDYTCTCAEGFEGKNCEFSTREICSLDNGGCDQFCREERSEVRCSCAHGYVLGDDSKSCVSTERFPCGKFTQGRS
Coagulation factor X, sequence (P00743 234-492 limits assumed): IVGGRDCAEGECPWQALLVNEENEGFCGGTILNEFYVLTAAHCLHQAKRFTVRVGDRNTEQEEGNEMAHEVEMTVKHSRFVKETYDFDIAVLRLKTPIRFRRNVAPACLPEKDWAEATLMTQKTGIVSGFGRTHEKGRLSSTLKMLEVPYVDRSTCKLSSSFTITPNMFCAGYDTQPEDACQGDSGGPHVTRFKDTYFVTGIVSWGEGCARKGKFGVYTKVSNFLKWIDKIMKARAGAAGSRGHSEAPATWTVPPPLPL

Take `N=C(N)N1CCC(OCCC2CCCCN2C(=O)[C@H](CC(=O)O)NCC2CCCCC2)CC1` (stereo partly specified): the inhibition constant (Ki) in data set [1] worked out at 16 nM; in data set [2], 1600 nM.

For `CN(C1CCCCCC1)[C@@H](CC(=O)O)C(=O)N1CCCC[C@H]1CCOC1CCN(C(=N)N)CC1`, the inhibition constant Ki is 0.53 nM in data set [1] and 810 nM in data set [2].

Regarding `N=C(N)N1CCC(OCC[C@@H]2CCCCN2C(=O)[C@H](CC(=O)O)NCc2ccccc2)CC1`, in data set [3], the inhibition is 24%. Moreover, in [2], the affinity, expressed as Ki, was 9200 nM.

`CCS(=O)(=O)N[C@H](Cc1ccccc1)C(=O)N1CCC[C@H]1C(=O)NCC1CCN(C(=N)N)CC1`: in [1], the affinity corresponds to a Ki of 15 nM.

For the compound `N=C(N)c1ccc(OCC[C@H]2CCCCN2C(=O)[C@@H](CC2CCCCC2)NCC(=O)O)cc1`, the Ki in data set [1] is 120 nM; in [2] it was 7300 nM.

Regarding `N=C(N)N1CCC(OCCC2CCCCN2C(=O)[C@@H](CC2CCCCC2)NCC(=O)O)CC1` (stereo partly specified), the figures for the Ki in data set [1] and in data set [2] were 0.96 nM and 370 nM, respectively.

Consider `N=C(N)c1ccc(OCC[C@@H]2CCCCN2C(=O)[C@@H](CC2CCCCC2)NCC(=O)O)cc1`, for which the Ki came to 0.37 nM in data set [1] and 89 nM in [2].

Take `N=C(N)N1CCC(OCC[C@@H]2CCCCN2C(=O)[C@H](CC(=O)O)NC2CCCCCC2)CC1`: the values for the Ki in data set [1] and in data set [2] were 1.1 nM and 700 nM, respectively.

With `CN(C)CCN(C1CCCCC1)[C@@H](CC(=O)O)C(=O)N1CCCCC1CCOC1CCN(C(=N)N)CC1` (stereo partly specified), the inhibition in data set [4] and in data set [5] was 0% throughout.

With `CN(C1CCCCC1)[C@@H](CCC(=O)O)C(=O)N1CCCC[C@H]1CCOC1CCN(C(=N)N)CC1`, the Ki came out at 1.8 nM in data set [1] and 550 nM in [2].

Turning to `CN(C1CCCCC1)[C@@H](CC(=O)O)C(=O)N1CCCC[C@H]1CCOC1CCN(C(=N)N)CC1`, the results for the clearance in data set [6] and in data set [14] were 21.2 mL/min/kg and 6.4 mL/min/kg, respectively. The values for the bioavailability in data set [7] and in data set [10] were 9% and 2%, respectively. The half-life was 7.2 min in data set [8], 48 min in data set [9], 60 min in [16] and 9.6 min in [17]. For the same compound, the Vd in data set [11] was 0.31 L/kg; in data set [15] it was 0.53 L/kg. In addition, the inhibition in [12] is 38.7%. For the same compound, the results for the inhibition constant (Ki) in data set [13], in data set [1] and in [2] were 4970 nM, 2.17 nM and 1930 nM, respectively.

As for `CN(C1CCCOC1)[C@@H](CC(=O)O)C(=O)N1CCCC[C@H]1CCOC1CCN(C(=N)N)CC1` (stereo partly specified), the inhibition in [18] came out at 16%; in data set [19] it was 48%.

As to `N=C(N)N1CCC(OCCC2CCCCN2C(=O)[C@H](CC(=O)O)NC2CCCCCCC2)CC1` (stereo partly specified), the Ki in [1] turned out to be 1.3 nM; in [2], 720 nM.

Regarding `CC1=CCN(C(=O)[C@H](Cc2cccc(C(=N)N)c2)NS(=O)(=O)c2ccc3c(c2)CCN(C)CC3)[C@@H](C(=O)O)C1`, the clearance in data set [6] came out at 11 mL/min/kg; in data set [21], 6.9 mL/min/kg. Also, the half-life in data set [9] is 48 min; in data set [23], 54 min. The bioavailability in [10] was 16%; in data set [20], 37%. Besides, the Vd in [11] came out at 0.6 L/kg; in data set [22], 0.53 L/kg.

As to `CCC(CC)N[C@@H](CC(=O)O)C(=O)N1CCCC[C@H]1CCOC1CCN(C(=N)N)CC1`, the inhibition constant (Ki) in data set [1] amounted to 9.8 nM; in data set [2], 1400 nM.

In the case of `N=C(N)N1CCC(OCCC2CCCCN2C(=O)[C@H](CC(=O)O)NC2CCCCC2)CC1` (stereo partly specified), the Ki worked out at 7.1 nM in data set [1] and 2900 nM in data set [2].

Consider `CN1CCC(N[C@@H](CC(=O)O)C(=O)N2CCCC[C@H]2CCOC2CCN(C(=N)N)CC2)CC1`, for which the inhibition constant Ki in data set [1] was 90 nM; in data set [2], 4800 nM.

As to `CCN(C1CCCCC1)[C@@H](CC(=O)O)C(=O)N1CCCCC1CCOC1CCN(C(=N)N)CC1` (stereo partly specified), the Ki in data set [1] stood at 16 nM; in data set [2], 5000 nM.

Consider `N=C(N)N1CCC(OCCC2CCCCN2C(=O)[C@@H](Cc2ccccc2)NCC(=O)O)CC1` (stereo partly specified), for which the results for the inhibitory constant (Ki) in data set [1] and in data set [2] were 370 nM and 7900 nM, respectively.

As for `N=C(N)N1CCC(OCCC2CCCCN2C(=O)[C@H](CC(=O)O)NC2CCCC2)CC1` (stereo partly specified), the Ki in data set [1] was 32 nM; in data set [2] it was 5000 nM.

`N=C(N)N1CCC(OCCC2CCCCN2C(=O)[C@H](CC(=O)O)NC2CCOCC2)CC1` (stereo partly specified): the inhibition worked out at 42% in data set [18] and 23% in data set [24].

For the compound `CN(C1CCC=CCC1)[C@@H](CC(=O)O)C(=O)N1CCCC[C@H]1CCOC1CCN(C(=N)N)CC1`, the Ki in [1] stood at 0.8 nM; in data set [2], 1100 nM.

Values taken from ChEMBL document CHEMBL1135990, “Design of selective thrombin inhibitors based on the (R)-Phe-Pro-Arg sequence” (J Med Chem, 2002).
